SDO1 yeast rescue: growth rescue of sdo1-depleted yeast, primary screen, S. cerevisiae, bone marrow failure model; S. cerevisiae sdo1-depleted JHY4D growth rescue, OD600 30 h; hits give high values; pdr5 snq2 efflux-pump mutant strain; z-score at 10 µM; actives 0.21% (n = 140,000); AID 817, 2007;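 active = z-score above 3 at both the 24 hr and the 30 hr optical density reads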;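 also: z-score against mean and SD of all compound wells on the same plate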
Yeast life ext: compounds extending yeast replicative lifespan, primary screen, S. cerevisiae, OD615; S. cerevisiae growth with nicotinamide; deaD strain in restrictive glucose medium; inhibition of the nicotinamide effect, % at 10 µM; actives 0.68% (n = 130,000); AID 775, 2007;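 active = inhibition above a set limit, placed 3 SD over the median of all compounds, cut at about 26% in these data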;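 also: 0% = nicotinamide-treated wells and 100% = cells grown without nicotinamide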
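Measured by: optical density (absorbance) at 615 nm; System: modified budding yeast, DeaD strain; Medium: restrictive CSMM-D dextrose medium; Timing: 4 h preincubation then 48 h treatment at 30 °C.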
Phagocytosis inh: inhibitors of macrophage phagocytosis, primary screen, imaging, J774A.1 cells, IgG beads; J774A.1 macrophage IgG-bead phagocytosis; inhibition, % at 5 µM; actives 0.07% (n = 110,000); AID 1029, 2008;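 active = inhibition above the mean of the plate negative controls plus 5 SD, cut at about 13% in these data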;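 also: phagocytic index as fraction of beads internalized from green versus red external bead signal; plate controls were DMSO negative control for no effect and cytochalasin-D positive control for full effect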
MRP resist rev: reversal of MRP1-mediated doxorubicin resistance, primary screen, H69AR cells, doxorubicin co-treatment; H69AR cells + 2 uM doxorubicin, CellTiter-Glo, 72 h; differential viability (reversal), % at 10 µM; actives 0.04% (n = 85,000);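 active = viability drop by adding the cancer drug above about 55%, with treated viability meeting a 40% cutoff, limit read from the data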;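 also: viability without doxorubicin minus viability with 2 µM doxorubicin for each compound; larger differential means the compound sensitizes cells more to doxorubicin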
BB579 growth dn: growth inhibitors of yeast BB579 in restrictive medium, primary screen, yeast lifespan-shortening project, S. cerevisiae; actives 0.51% (n = 140,000); inhibition, % at 10 µM; OD615, 48 h; AID 804, 2007;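 active = inhibition above a set limit, 3 SD over the mean compound inhibition, cut at about 44% in these data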
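controls = amphotericin B 10 µg/mL, positive | assay system = DeaD yeast strain BB579 | schedule = 48 h compound exposure at 30 °C after 4 h preincubation | detection = OD615 turbidity measurement | medium = restrictive CSMM-D medium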
MRP-1 activ: H69AR viability gain despite doxorubicin, primary screen, MRP-1 activator project, H69AR cells, CellTiter-Glo; AID 799, 2007; viability rescue; viability increase, % at 10 µM; actives 0.61% (n = 140,000);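 active = viability gain under doxorubicin at or above a set limit, the compound median plus 3 SD, cut at about 4.7% in these data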;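 also: MRP-1 overexpressing cells given doxorubicin 25 µM after compound pretreatment; 18-22 h compound pretreatment then 72 h with doxorubicin before readout; 0% = doxorubicin-only wells and 100% = vehicle-treated cells without doxorubicin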
Active calls of the source: *; x = no result given; [ ] = remark or other dose. Rows were chosen to be rich in hits. Some 2.1% of all compounds tested hit in one or more screens of this group.

SMILES | SDO1 yeast rescue | Yeast life ext | Phagocytosis inh | MRP resist rev | BB579 growth dn | MRP-1 activ
C/C(=N\Nc1ccc(Cl)cc1)c1ccccn1 | -1.5 | -17 | 0 | x | 92* | -2
CCCNC(=O)CS(=O)(=O)Cc1nc(-c2cccc(OC)c2)oc1C | 1.2 | -7 | 0 | 18 | -62 | 0
N#Cc1c(-c2ccco2)nc(SCC(=O)Nc2cccc(Cl)c2)[nH]c1=O | 0.53 | -4 | -3 | 8 | -9 | 5.5*
CCN(c1ccccc1)S(=O)(=O)c1ccc(OC)c(NC(=O)CNCC(C)O)c1 (configuration not stated) | 1.1 | 3 | -8 | x | -21 | -2
COc1ccc(-c2nncnn2)cc1 | -2.5 | x | x | -11 | 79* | -4
Cc1cc(N/N=C/c2ccc(O)cc2O)nc(-n2nc(C)cc2C)n1 | 0 | -5 | -8 | x | -29 | 5.3*
Cn1cccc1C(=O)NC(=O)CSc1cccc[n+]1[O-] | -0.39 | -11 | 0 | 6 | 95* | 0
CC(C)(C)c1cc(C(c2cccnc2)N2CCN(CCO)CC2)cc(C(C)(C)C)c1O (configuration not stated) | -2.2 | 18 | 0 | 1 | 96* | -6
O=S(=O)(Nc1ccc(Cc2ccncc2)cc1)c1cccs1 | -0.43 | 13 | 5 | x | -13 | -1
O=[N+]([O-])c1ccc(O)c2ncccc12 | -2.5 | -9 | x | x | 99* | -3
CP(=O)(COC(=O)c1ccccc1)COC(=O)c1ccccc1 | -0.12 | -1 | 2 | -4 | -67 | 0
CC(C)c1ccc2c(c1)C1(NN=C(c3ccccc3)S1)C(=O)N2 (configuration not stated) | -2.2 | x | x | -26 | 78* | -5
COC(=O)c1ccc(N=c2sc(C(=O)OC)cc(=O)n2C)cc1 | x | x | x | 11 | x | x
CCOC(=O)C1=NN(c2ccccc2)C(=O)/C1=C\c1ccc(N(C)C)cc1 | -1.6 | 3 | 0 | x | -40 | -2
COC(=O)c1cc(C#N)c(N(C)Cc2ccccc2)nc1C | -1.8 | -14 | -2 | 14 | -37 | 0
O=C(CC(O)(c1ccccc1)C(F)(F)F)c1cccs1 (configuration not stated) | -0.4 | -7 | 3 | 0 | -60 | 1
CCOC(=O)C(=O)Nc1ccc(F)cc1 | -0.32 | -6 | -1 | -16 | -21 | 1
Cc1c(C)n(C)c2ccc(C(=O)NCc3cccs3)cc12 | -0.5 | -4 | 0 | 25 | -1 | 5.5*
COc1ccc(NC(=O)NCc2cccn2C)c(OC)c1 | 0.66 | -10 | x | 1 | -42 | -1
COC(=O)C1=C(C)NC(C)=C(C(=O)OC)C1c1ccccc1OCc1c(C)no[n+]1[O-] | 0.49 | -18 | 0 | 6 | -49 | 9.0*
Cc1ccc(C)c(N2CCN(C(=O)CN3C(=O)c4ccccc4C3=O)CC2)c1 | -0.82 | -20 | -2 | -4 | -14 | -2
CCOP(=O)(OCC)C(NC(=O)Nc1ccc(Cl)cc1)C(=O)N(CC)CC (configuration not stated) | 0.15 | -4 | -15 | x | -16 | 8.9*
O=C1C2CC=CCC2C(=O)N1c1nc2n(n1)C(c1ccccc1)CC(c1ccccc1)N2 (configuration not stated) | 1.1 | -7 | 0 | 7 | -59 | 0
CCCCn1c(/N=C/c2c[nH]c3ccccc23)nc2ccccc21 | -2 | -19 | 3 | 0 | 44* | -3
COc1ccc(C(=O)NCc2ccc3c(c2)OCO3)cc1S(=O)(=O)N(C)Cc1ccccc1 | -0.69 | 3 | x | x | -35 | 7.3*
SMILES | SDO1 yeast rescue | Yeast life ext | Phagocytosis inh | MRP resist rev | BB579 growth dn | MRP-1 activ
Cc1ncsc1C(=O)Nc1nc2c(s1)CC(C)CC2 (configuration not stated) | 0.18 | -24 | 0 | -7 | -16 | -2
Cc1cc(C)c(S(C)(=O)=O)c(Sc2ccc(Cl)cc2)n1 | -0.5 | -7 | x | x | -41 | 5.4*
O=C(O)C1CCC(=O)N1C1CCCC1 (configuration not stated) | 0.05 | -6 | -1 | 4 | -33 | -1
NC(=O)C1(N2CCCCC2)CCN(C(=O)c2cccn3c(=O)c4cc(Cl)ccc4nc23)CC1 | 0.76 | -17 | -1 | 11 | 0 | 5.6*
Cc1ccc2c(c1)c1c3n2CCCN(Cc2ccccc2)C3CCC1 (configuration not stated) | -1.9 | -6 | 38*[artifact] | -21 | -78 | -1
Cc1ccc(/C=C2/SC(=S)N(CCC(=O)N3CCN(c4ccccc4)CC3)C2=O)cc1 | -0.53 | -18 | 0 | x | -12 | 4
Cc1cccc2nc(CSC(=N)N)c(Br)n12 | 0.11 | 8 | -5 | x | -31 | 2
COC1=C(c2ccccc2)C(=O)c2ccccc2C1=O | -1.2 | 13 | -3 | x | 68* | -5
CCCCCOc1ccc(OC(=O)c2ccncc2)cc1 | -0.08 | -14 | x | -29 | -17 | -1
O=C(Nc1nnc(-c2ccccc2Cl)o1)c1cccnc1 | 2.9 | 34* | -1 | 0 | -19 | -1
Cc1ccc(C(=O)/C=C/c2ccc(-c3ccc(C)cc3)o2)cc1 | -0.22 | 28* | -5 | x | -16 | -2
COc1ccc(Cc2nnc(NC(=O)c3c(-c4ccccc4)noc3C)s2)cc1OC | 0.08 | -9 | 0 | 26 | -14 | 9.5*
O=C1/C(=C\c2ccco2)SC(=S)N1c1ccc(O)cc1 | -1.9 | -6 | 0 | x | -11 | 5.2*
NNC(=O)CNC(c1ccccc1)c1cc(Br)ccc1NC(=O)c1cccc(Cl)c1 (configuration not stated) | -0.19 | 0 | 4 | x | -48 | 11*
Cc1ccc(-c2cc(C(=O)N3N=C(C(F)F)CC3(O)C(F)F)c3ccccc3n2)cc1C (configuration not stated) | -2.8 | -8 | -2 | x | 68* | 0
COC(=O)C(C)NC(=O)C1CCCN1S(=O)(=O)c1cc(C)c(Cl)cc1C (configuration not stated) | 1.5 | -14 | -1 | -11 | -19 | -3
CCc1nnc(NC(=O)[C@@H](NC(=O)c2cccc(S(=O)(=O)N(CC)CC)c2)C(C)C)s1 | 0.62 | -4 | 0 | x | -35 | 5.2*
O=S(=O)(c1ccc(Oc2ccc(S(=O)(=O)N3CCOCC3)cc2)cc1)N1CCOCC1 | -0.53 | -5 | 0 | -2 | -50 | -1
O=C(CSc1nc2ccccc2c(=O)n1CCCN1CCOCC1)Nc1cccc(S(=O)(=O)N2CCCCCC2)c1 | 0.12 | 0 | 2 | x | -38 | -2
COCCn1c(SCC(=O)Nc2nnc(C)s2)nnc1-c1cc2ccccc2cc1O | 0.12 | -12 | 0 | x | -14 | 0
Cn1cnnc1SCC(=O)Nc1ccccc1 | 0.2 | -3 | x | 0 | -25 | 3
CCCOc1cccc(-c2nn(-c3ccccc3)cc2/C=C(\C#N)C(=O)NCCCn2ccnc2)c1 | -1 | -4 | -2 | x | -24 | -6
Cc1ccccc1C(=O)O/N=C(\c1ccccc1)c1ccccn1 | -1.1 | -3 | -9 | x | -11 | 1
C=CCNc1oc(-c2cccc3ccccc23)nc1C#N | -0.87 | -27 | 0 | 12 | -23 | 1
CN=c1scc(C)n1/N=C/c1ccc(O)c(O)c1O | -0.15 | -14 | 0 | -21 | -25 | 12*
N#CNC(=Nc1cccc(F)c1)SCc1ccccc1F | -0.72 | -2 | 1 | x | -36 | -1
